# Results taken from ChEMBL document CHEMBL1932992, “Synthesis and anticonvulsant activity of 1-(8-(benzyloxy)quinolin-2-yl)-6-substituted-4,6-diazaspiro[2,4]heptane-5,7-diones” (Eur J Med Chem, 2012).
# Calls of active or inactive are those of the source.
# Experiments:
# [1] = test system: Mus musculus; assay: Anticonvulsant activity in ip dosed Kunming mouse assessed as protection against subcutaneous pentylenetetrazole-induced seizure; type: functional
# In short: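 Median effective dose in male Kunming mice, groups of 10, given a range of ip doses until at least three points fell between 10–90% seizure protection.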
# [2] = test system: Mus musculus; assay: Anticonvulsant activity in ip dosed Kunming mouse assessed as protection against subcutaneous pentylenetetrazole-induced seizure after 0.5 hrs; type: functional; details: read-out: MED
# In short: (§1)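 Male Kunming mice (20 ± 2.0 g) were given ip doses of 30, 100 or 300 mg/kg in 0.5% methylcellulose, one to four mice per dose. They were then challenged with subcutaneous pentylenetetrazole dissolved in 0.9% saline at 0.5 h and 4.0 h. Protection was the absence of even a threshold seizure (a single clonic spasm lasting at least 5 s). The value is the minimal dose active in half or more of the mice.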
# [3] = test system: Mus musculus; assay: Anticonvulsant activity in ip dosed Kunming mouse assessed as protection against maximal electroshock-induced seizure after 0.5 hrs; type: functional; details: read-out: MED
# In short: (§2)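 Male Kunming mice (20 ± 2.0 g) received ip 30, 100 or 300 mg/kg as a suspension in 0.5% methylcellulose, one to four mice per dose. At 0.5 h and 4.0 h, a 60-Hz, 50-mA current was applied for 0.25 s via corneal electrodes. Protection meant no hindlimb tonic extension. The value is the minimal dose protecting half or more of the mice.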
# [4] = test system: Mus musculus; assay: Anticonvulsant activity in Kunming mouse assessed as protection against subcutaneous pentylenetetrazole-induced seizure at 300 mg/kg, ip after 4 hrs; type: functional, organism-based; design: dose 300 mg/kg; in short: as §1
# [5] = test system: Mus musculus; assay: Neurotoxicity in Kunming mouse assessed as minimal motor impairment at 300 mg/kg, ip after 4 hrs by rotarod test; type: toxicity, organism-based; design: dose 300 mg/kg, route intraperitoneal; details: in vivo
# In short: (§3)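 Rotorod screen in trained male Kunming mice dosed ip at 30, 100 or 300 mg/kg in 0.5% methylcellulose, read at 0.5 h and 4.0 h. Mice were placed on a knurled rod 1 in. in diameter turning at 6 rpm. Impairment was failure to stay on the rod for at least 1 min in each of four trials. The value is the minimal dose affecting half or more of the mice.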
# [6] = test system: Mus musculus; assay: Anticonvulsant activity in Kunming mouse assessed as protection against maximal electroshock-induced seizure at 300 mg/kg, ip after 4 hrs; type: functional, organism-based; design: dose 300 mg/kg; in short: as §2
# [7] = Neurotoxicity in ip dosed Kunming mouse assessed as minimal motor impairment after 0.5 hrs by rotarod test; type: toxicity, organism-based; details: in vivo
# [8] = test system: Mus musculus; assay: Anticonvulsant activity in ip dosed Kunming mouse assessed as protection against maximal electroshock-induced seizure; type: functional
# [9] = test system: Mus musculus; assay: Anticonvulsant activity in ip dosed Kunming mouse assessed as protection against maximal electroshock-induced seizure after 4 hrs; type: functional; details: read-out: MED; in short: as §2
# [10] = test system: Mus musculus; assay: Neurotoxicity in Kunming mouse assessed as minimal motor impairment at 300 mg/kg, ip after 0.5 hrs by rotarod test; type: toxicity, organism-based; design: dose 300 mg/kg, route intraperitoneal; details: in vivo; in short: as §3
# [11] = test system: Mus musculus; assay: Anticonvulsant activity in Kunming mouse assessed as protection against maximal electroshock-induced seizure at 300 mg/kg, ip after 0.5 hrs; type: functional, organism-based; design: dose 300 mg/kg; in short: as §2
# [12] = test system: Mus musculus; assay: Protective index, ratio of TD50 for ip dosed Kunming mouse to ED50 for ip dosed Kunming mouse by subcutaneous pentylenetetrazole induced seizure test; type: functional
# [13] = test system: Mus musculus; assay: Protective index, ratio of TD50 for ip dosed Kunming mouse to ED50 for ip dosed Kunming mouse by maximal electroshock seizure test; type: functional
# [14] = test system: Mus musculus; assay: Anticonvulsant activity in Kunming mouse assessed as protection against subcutaneous pentylenetetrazole-induced seizure at 300 mg/kg, ip after 0.5 hrs; type: functional, organism-based; design: dose 300 mg/kg; in short: as §1
# [15] = test system: Mus musculus; assay: Anticonvulsant activity in ip dosed Kunming mouse assessed as protection against subcutaneous pentylenetetrazole-induced seizure after 4 hrs; type: functional; details: read-out: MED; in short: as §1
smiles,measurement,setting,value
CCCC(CCC)C(=O)[O-].[Na+] [VALPROATE SODIUM],ED50,[1],149 mg/kg
O=C1NC(=O)C2(CC2c2ccc3cccc(OCc4ccccc4)c3n2)N1 (racemic),minimal effective dose,[2],300 mg/kg
same,minimal effective dose,[3],300 mg/kg
same,Activity,[4],inactive
same,Activity,[5],Non-toxic
same,Activity,[6],inactive
same,MTD at 0.5 h,[7],300 mg/kg
CCC1(c2ccccc2)C(=O)NC(=O)NC1=O [PHENOBARBITAL],ED50,[1],13.2 mg/kg
same,ED50,[8],21.8 mg/kg
CC(C)N1C(=O)NC2(CC2c2ccc3cccc(OCc4ccccc4)c3n2)C1=O (racemic),minimal effective dose,[2],100 mg/kg
same,minimal effective dose,[3],300 mg/kg
same,minimal effective dose,[9],100 mg/kg
same,Activity,[4],inactive
same,Activity,[5],Non-toxic
same,Activity,[10],Non-toxic
NC(=O)N1c2ccccc2C=Cc2ccccc21 [CARBAMAZEPINE],ED50,[1],> 100 mg/kg
same,ED50,[8],8.8 mg/kg
O=C1NC2(CC2c2ccc3cccc(OCc4ccccc4)c3n2)C(=O)N1c1cc(Cl)cc(Cl)c1 (racemic),minimal effective dose,[2],300 mg/kg
same,Activity,[4],inactive
same,Activity,[5],Non-toxic
same,Activity,[6],inactive
same,Activity,[11],inactive
same,MTD at 0.5 h,[7],300 mg/kg
O=C1NC2(CC2c2ccc3cccc(OCc4ccccc4)c3n2)C(=O)N1c1ccc([N+](=O)[O-])cc1 (racemic),minimal effective dose,[2],300 mg/kg
same,minimal effective dose,[9],300 mg/kg
same,Activity,[4],inactive
same,Activity,[5],Non-toxic
same,Activity,[10],Non-toxic
same,Activity,[11],inactive
COc1ccc(N2C(=O)NC3(CC3c3ccc4cccc(OCc5ccccc5)c4n3)C2=O)cc1 (racemic),minimal effective dose,[2],300 mg/kg
same,minimal effective dose,[3],30 mg/kg
same,ED50,[1],279 mg/kg
same,minimal effective dose,[9],100 mg/kg
same,Activity,[4],inactive
same,ED50,[8],19.5 mg/kg
same,Activity,[5],Non-toxic
same,Activity,[10],Non-toxic
same,Ratio TD50/ED50,[12],1.6
same,Ratio TD50/ED50,[13],22.2
same,TD50 at 0.5 h,[7],433 mg/kg
O=C1NC2(CC2c2ccc3cccc(OCc4ccccc4)c3n2)C(=O)N1C1CCCCC1 (racemic),minimal effective dose,[2],300 mg/kg
same,minimal effective dose,[3],300 mg/kg
same,minimal effective dose,[9],300 mg/kg
same,Activity,[4],inactive
same,Activity,[10],Non-toxic
O=C1NC2(CC2c2ccc3cccc(OCc4ccccc4)c3n2)C(=O)N1c1ccc(C(F)(F)F)cc1 (racemic),minimal effective dose,[3],300 mg/kg
same,minimal effective dose,[9],300 mg/kg
same,Activity,[14],inactive
same,Activity,[10],Non-toxic
same,minimal effective dose,[15],300 mg/kg
CCCCN1C(=O)NC2(CC2c2ccc3cccc(OCc4ccccc4)c3n2)C1=O (racemic),minimal effective dose,[3],300 mg/kg
same,Activity,[14],inactive
same,Activity,[5],Non-toxic
same,Activity,[10],Non-toxic
same,Activity,[6],inactive
same,minimal effective dose,[15],300 mg/kg
O=C1NC2(CC2c2ccc3cccc(OCc4ccccc4)c3n2)C(=O)N1c1ccccc1 (racemic),minimal effective dose,[9],300 mg/kg
same,Activity,[14],inactive
same,Activity,[4],inactive
same,Activity,[11],inactive
same,MTD at 0.5 h,[7],300 mg/kg
Cc1ccc(N2C(=O)NC3(CC3c3ccc4cccc(OCc5ccccc5)c4n3)C2=O)cc1 (racemic),minimal effective dose,[3],100 mg/kg
same,Activity,[14],inactive
same,Activity,[4],inactive
same,Activity,[10],Non-toxic
same,Activity,[6],inactive
O=C1NC2(CC2c2ccc3cccc(OCc4ccccc4)c3n2)C(=O)N1c1ccc(Cl)cc1 (racemic),minimal effective dose,[3],300 mg/kg
same,Activity,[14],inactive
same,Activity,[4],inactive
same,Activity,[6],inactive
same,MTD at 0.5 h,[7],100 mg/kg
CCC1(C)CC(=O)NC1=O (stereo not drawn) [ETHOSUXIMIDE],minimal effective dose,[2],100 mg/kg
same,Activity,[5],Non-toxic
same,Activity,[10],Non-toxic
same,Activity,[6],inactive
same,Activity,[11],inactive
same,minimal effective dose,[15],300 mg/kg
O=C1NC(=O)C(c2ccccc2)(c2ccccc2)N1 [PHENYTOIN],minimal effective dose,[3],30 mg/kg
same,ED50,[1],> 300 mg/kg
same,minimal effective dose,[9],30 mg/kg
same,Activity,[14],inactive
same,Activity,[4],inactive
O=C1NC2(CC2c2ccc3cccc(OCc4ccccc4)c3n2)C(=O)N1c1ccc(Br)cc1 (racemic),minimal effective dose,[9],300 mg/kg
same,Activity,[14],inactive
same,Activity,[4],inactive
same,Activity,[11],inactive
same,MTD at 0.5 h,[7],100 mg/kg
O=C1NC2(CC2c2ccc3cccc(OCc4ccccc4)c3n2)C(=O)N1Cc1ccccc1 (racemic),minimal effective dose,[2],300 mg/kg
same,minimal effective dose,[9],300 mg/kg
same,Activity,[4],inactive
same,Activity,[10],Non-toxic
same,Activity,[11],inactive
O=C1NC2(CC2c2ccc3cccc(OCc4ccccc4)c3n2)C(=O)N1c1ccc(F)cc1 (racemic),minimal effective dose,[3],300 mg/kg
same,Activity,[14],inactive
same,Activity,[4],inactive
same,Activity,[10],Non-toxic
same,Activity,[6],inactive
CCC(CO)N1C(=O)NC2(CC2c2ccc3cccc(OCc4ccccc4)c3n2)C1=O (racemic),minimal effective dose,[2],100 mg/kg
same,minimal effective dose,[3],30 mg/kg
same,ED50,[1],212 mg/kg
same,minimal effective dose,[9],30 mg/kg
same,ED50,[8],8.6 mg/kg
same,Activity,[5],Non-toxic
same,Activity,[10],Non-toxic
same,Ratio TD50/ED50,[12],1.7
same,Ratio TD50/ED50,[13],26.8
same,TD50 at 0.5 h,[7],365 mg/kg
same,minimal effective dose,[15],300 mg/kg
CN1C(=O)NC2(CC2c2ccc3cccc(OCc4ccccc4)c3n2)C1=O (racemic),minimal effective dose,[3],100 mg/kg
same,Activity,[14],inactive
same,Activity,[10],Non-toxic
same,Activity,[6],inactive
same,minimal effective dose,[15],300 mg/kg
